In ChEMBL document CHEMBL1121900, “Analgesic narcotic antagonists. 9. 6-Methylene-8 beta-alkyl-N-(cycloalkylmethyl)-3-hydroxy- or -methoxymorphinans” (1981) one finds ED50 data, which are given here for 24 molecules.

The source made the active and inactive calls. The rule behind the calls is not given here. Some results are limits rather than exact numbers.

For assay [1], the system named is Mus musculus. In words: Inhibition of acetic acid induced mouse writhing assay following s.c. administration. The note with it: sc. In kind it is functional. On the technique in general: In writhing tests, fewer writhes than in controls are read as antinociception.
The target of assay [2] is T1, Opioid receptor (Rattus norvegicus) (UniProt P33533+P34975+P33535). In words: Inhibition of morphine analgesia in modified rat tail flick test. In kind it is functional. In a few lines:
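Narcotic antagonist activity measured by modified rat tail-flick against an ED80 dose of morphine. Free bases dissolved by dropwise 1 N HCl, then diluted. At least five rats per dose and at least three doses per drug; AD50 determined.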

Assay [3] deals with T1, Opioid receptor (Rattus norvegicus). In words: Inhibition of morphine analgesia in modified rat tail flick test; Inactive at 25 uMol/kg. Format: functional. The note with it: 25 uM. Background: Hot-plate and tail-flick tests time the reaction to a heat stimulus.
For assay [4], the system named is Mus musculus. In words: Inhibition of acetic acid induced mouse writhing assay following s.c. administration; Inactive at 30 uMol/kg. In kind it is functional, organism-based. As to conditions: 30 uM.
Assay [5] has as its system Mus musculus. In words: Inhibition of acetic acid induced mouse writhing assay following s.c. administration; Inactive at 50 uMol/kg. The note with it: 50 uM. In kind it is functional, organism-based.
In assay [6] the test system is Mus musculus. In words: Inhibition of acetic acid induced mouse writhing assay following s.c. administration; Inactive. In kind it is functional, organism-based.

T1 sequence (P33533 whole entry, looked up): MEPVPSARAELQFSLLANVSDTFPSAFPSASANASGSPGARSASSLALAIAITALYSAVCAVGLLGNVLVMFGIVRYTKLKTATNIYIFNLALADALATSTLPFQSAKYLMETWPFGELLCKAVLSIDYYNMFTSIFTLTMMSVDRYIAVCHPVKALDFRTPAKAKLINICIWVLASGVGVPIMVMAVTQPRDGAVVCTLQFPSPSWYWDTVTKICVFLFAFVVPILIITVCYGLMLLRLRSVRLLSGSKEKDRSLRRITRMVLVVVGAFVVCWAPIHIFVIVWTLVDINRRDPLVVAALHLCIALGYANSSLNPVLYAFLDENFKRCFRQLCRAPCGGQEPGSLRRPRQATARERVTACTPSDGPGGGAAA
T1 sequence (P33535 whole entry, looked up): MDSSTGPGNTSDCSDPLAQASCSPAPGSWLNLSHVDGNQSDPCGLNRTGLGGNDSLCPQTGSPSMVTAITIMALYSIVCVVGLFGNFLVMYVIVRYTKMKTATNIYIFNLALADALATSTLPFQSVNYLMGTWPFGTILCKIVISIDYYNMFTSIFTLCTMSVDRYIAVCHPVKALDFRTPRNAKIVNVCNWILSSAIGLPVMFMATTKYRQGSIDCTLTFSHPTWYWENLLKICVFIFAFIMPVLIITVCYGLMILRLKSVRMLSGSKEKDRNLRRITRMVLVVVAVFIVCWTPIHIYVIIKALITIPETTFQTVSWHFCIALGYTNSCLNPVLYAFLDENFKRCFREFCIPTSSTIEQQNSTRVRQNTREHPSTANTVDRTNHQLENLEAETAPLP
T1 sequence (P34975 whole entry, looked up): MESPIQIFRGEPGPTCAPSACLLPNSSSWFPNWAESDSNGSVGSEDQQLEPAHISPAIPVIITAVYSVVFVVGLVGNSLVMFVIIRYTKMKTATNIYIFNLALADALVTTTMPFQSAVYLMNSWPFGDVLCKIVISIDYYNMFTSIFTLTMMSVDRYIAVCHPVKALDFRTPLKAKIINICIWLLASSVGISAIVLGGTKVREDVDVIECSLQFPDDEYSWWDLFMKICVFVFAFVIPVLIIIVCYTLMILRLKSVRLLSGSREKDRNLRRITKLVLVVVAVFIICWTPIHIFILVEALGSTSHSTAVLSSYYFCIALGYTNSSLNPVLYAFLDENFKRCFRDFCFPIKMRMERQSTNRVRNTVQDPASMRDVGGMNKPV

As for `O=C1CCC2C3Cc4ccc(O)cc4C2(CCN3CC2CC2)C1` (stereo unspecified), the values for the ED50 (in the assay on Mus musculus [1]; in assay [2]) were 3.3 µmol/kg and 7.4 µmol/kg, respectively.

For the molecule `O=C1CCC2C3Cc4ccc(O)cc4C2(CCN3CC2CCC2)C1` (stereo unspecified), the ED50 (commonly the midpoint of the dose-response relation) in assay [3] was “inactive”.

In the case of `C[C@H]1CC(=O)CC23CCN(CC4CCC4)C(Cc4ccc(O)cc42)C13` (stereo partly specified), the ED50 in the assay on Mus musculus [1] was 0.29 µmol/kg; in assay [2] it was 2.8 µmol/kg.

`C=C1C[C@H](CC)C2C3Cc4ccc(O)cc4C2(CCN3CC2CCC2)C1` (stereo partly specified): the figures for the ED50 (in the assay with Mus musculus [1]; in assay [2]) were over 28 µmol/kg and 21.2 µmol/kg, respectively.

The molecule `O=C1CC[C@@]2(O)[C@H]3Cc4ccc(O)c5c4[C@@]2(CCN3CC2CC2)[C@H]1O5` [NALTREXONE] came in with an ED50 in the assay with Mus musculus [1] of over 28 µmol/kg.

As to `C=C1CCC2C3Cc4ccc(O)cc4C2(CCN3CC2CC2)C1` (stereo unspecified), the ED50 was determined as 1.2 µmol/kg with Mus musculus [1] and 0.37 µmol/kg in assay [2].

`C=C1C[C@H](C)C2C3Cc4ccc(OC)cc4C2(CCN3CC2CC2)C1` (stereo partly specified): the ED50 amounted to 9.5 µmol/kg in the assay on Mus musculus [1] and 11.3 µmol/kg in assay [2].

With `C=C1C[C@H](CC)C2C3Cc4ccc(O)cc4C2(CCN3CC2CC2)C1` (stereo partly specified), in the assay on Mus musculus [4], the ED50 entry was “inactive”. For the same molecule, the ED50 in assay [2] was 2.8 µmol/kg.

As for `COc1ccc2c(c1)C13CCN(CC4CCC4)C(C2)C1CCC(=O)C3` (stereo unspecified), the ED50 entry in assay [3] is “inactive”.

As for `C=C1C[C@H](C)C2C3Cc4ccc(OC)cc4C2(CCN3CC2CCC2)C1` (stereo partly specified), the values for the ED50 (with Mus musculus [1]; in assay [2]) were 16.5 µmol/kg and 14.1 µmol/kg, respectively.

Regarding `COc1ccc2c(c1)C13CCN(CC4CCC4)C(C2)C1[C@@H](C)CC(=O)C3` (stereo partly specified), the ED50 in the assay with Mus musculus [1] came to 1.38 µmol/kg; in assay [2], 16.4 µmol/kg.

`C[C@H]1[C@H]2Cc3ccc(O)cc3[C@]1(C)CCN2CC1CC1` came in with a 50% effective dose (ED50) in assay [2] of 0.81 µmol/kg.

Consider `COc1ccc2c(c1)[C@]13CCN(CC4CC4)[C@H](C2)[C@@H]1[C@@H](C)CC(=O)C3`, for which, in assay [2], the ED50 stood at 4.3 µmol/kg.

Take `CC[C@H]1CC(=O)CC23CCN(CC4CC4)C(Cc4ccc(O)cc42)C13` (stereo partly specified): the ED50 result in the assay on Mus musculus [5] was “inactive”. Also, in assay [2], it took a dose of 4.7 µmol/kg to reach the 50% effect level (ED50).

Regarding `C=C1CCC2C3Cc4ccc(O)cc4C2(CCN3CC2CCC2)C1` (stereo unspecified), the ED50 is 0.22 µmol/kg in the assay on Mus musculus [1] and over 24 µmol/kg in assay [2].

In the case of `CC[C@H]1CC(=O)CC23CCN(CC4CCC4)C(Cc4ccc(O)cc42)C13` (stereo partly specified), the ED50 turned out to be 0.54 µmol/kg in the assay with Mus musculus [1] and 0.82 µmol/kg in assay [2].

`CC(C)=CCN1CC[C@]2(C)c3cc(O)ccc3C[C@H]1[C@H]2C` [(+)-PENTAZOCINE]: the ED50 is 12.9 µmol/kg in the assay on Mus musculus [1] and 36.4 µmol/kg in assay [2].

For the molecule `C[C@H]1CC(=O)CC23CCN(CC4CC4)C(Cc4ccc(O)cc42)C13` (stereo partly specified), the values for the ED50 (in the assay with Mus musculus [1]; in assay [2]) were 10.2 µmol/kg and 1.8 µmol/kg, respectively.

As to `C=CCN1CC[C@]23c4c5ccc(O)c4O[C@H]2[C@@H](O)C=C[C@H]3[C@H]1C5` [NALORPHINE], the ED50 in the assay on Mus musculus [1] amounted to 3.5 µmol/kg; in assay [2], 2.5 µmol/kg.

Regarding `C=CCN1CC[C@]23c4c5ccc(O)c4O[C@H]2C(=O)CC[C@@]3(O)[C@H]1C5`, the ED50 result in the assay with Mus musculus [6] was “inactive”.

For the molecule `C=C1C[C@H](C)C2C3Cc4ccc(O)cc4C2(CCN3CC2CC2)C1` (stereo partly specified), the ED50 in the assay with Mus musculus [1] came out at 5.3 µmol/kg; in assay [2] it was 0.89 µmol/kg.

As to `Oc1ccc2c(c1)[C@@]13CCCC[C@@]1(O)[C@@H](C2)N(CC1CCC1)CC3`, the 50% effect level in assay [2] (ED50) was put at a dose of 2 µmol/kg.

With `C=C1CCC2C3Cc4ccc(OC)cc4C2(CCN3CC2CCC2)C1` (stereo unspecified), the figures for the ED50 (in the assay on Mus musculus [1]; in assay [2]) were 3.2 µmol/kg and over 20 µmol/kg, respectively.

As for `C=C1C[C@H](C)C2C3Cc4ccc(O)cc4C2(CCN3CC2CCC2)C1` (stereo partly specified), the ED50 was 0.53 µmol/kg with Mus musculus [1] and 2.5 µmol/kg in assay [2].
